Results as given in ChEMBL document CHEMBL1795280, “Design, synthesis and activity of a potent, selective series of N-aryl pyridinone inhibitors of p38 kinase” (Bioorg Med Chem Lett, 2011).
pIC50: −log10 of the molar value. Activity calls are given as the source filed them. The calls are words filed in the database; no cut-off is given here.

Legend:
[1] = target: T1, Mitogen-activated protein kinase 14 (Homo sapiens, UniProt Q16539); experiment: Inhibition of p38alpha assessed as phosphorylation of […] after 60 mins by fluorescence assay
Procedure, shortened: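 Cascade assay in which activated p38α (6 pM final) activates unactivated MK2 (1 nM), which phosphorylates FITC-labelled Hsp27 peptide (1 nM) with […]. Inhibitor 0.2–10,000 nM. Room temperature, 60 min, EDTA quench. Phospho-peptide quantified by Caliper LabChip; IC50.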

[2] = Metabolic stability in human liver microsomes assessed as compound remaining at 2 uM after 45 mins by LC/MS analysis; assay type: ADME, Microsome; details: read-out: Stability
[3] = Solubility of the compound; assay type: physicochemical
[4] = Metabolic stability in rat liver microsomes assessed as compound remaining at 2 uM after 45 mins by LC/MS analysis; assay type: ADME, Microsome; details: read-out: Stability
[5] = Bioavailability in iv and po dosed Sprague-Dawley rat; assay type: ADME, organism-based; details: in vivo
Rattus norvegicus [6] = experiment: Antiinflammatory activity in Lewis rat assessed as inhibition of LPS-induced TNFalpha production at 5 mg/kg, po administered 4 hrs before LPS challenge by ELISA; assay type: functional
Procedure, shortened: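 Adult male Lewis rats (225–250 g), fasted 18 h with free access to water. Compound or vehicle given by oral gavage (1 mL). LPS (E. coli 0111:B4) given 1 mg/kg i.v. in saline 2, 4 or 6 h later. Serum taken by cardiac puncture 90 min after LPS. TNFα quantified against a recombinant rat TNF standard curve with a four-parameter fit. Two vehicle groups per experiment, three experiments.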

PBMC = experiment: Antiinflammatory activity in human PBMC assessed as inhibition of LPS-induced TNFalpha production treated 1 hr before LPS challenge measured after 18 hrs; assay type: functional, cell-based
Procedure, shortened: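 PBMCs isolated by Ficoll from heparinized blood of two healthy donors, in DMEM with 5% endotoxin-free FBS, 2.5 × 10⁵ cells/well. Pretreated 1 h with compound (0.0001–25 µM range), then stimulated 18 h with 22 ng/ml LPS. Final DMSO 0.25%. Secreted TNFα measured by MSD; IC50 reported.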

[7] = Half life in iv and po dosed Sprague-Dawley rat; assay type: ADME, organism-based; details: in vivo
[8] = Clearance in iv and po dosed Sprague-Dawley rat; assay type: ADME, organism-based; details: in vivo
[9] = target: Dual specificity mitogen-activated protein kinase kinase 1 (Homo sapiens) (UniProt Q02750); experiment: Inhibition of MEK1 at 10 uM
[10] = target: Mitogen-activated protein kinase 12 (Homo sapiens) (UniProt P53778); experiment: Inhibition of p38-gamma at 10 uM
[11] = target: Inhibitor of nuclear factor kappa-B kinase subunit beta (Homo sapiens) (UniProt O14920); experiment: Inhibition of IKK-beta at 10 uM
[12] = target: MAP kinase-activated protein kinase 2 (Homo sapiens) (UniProt P49137); experiment: Inhibition of MK2 at 10 uM
[13] = target: Rho-associated protein kinase 1 (Homo sapiens) (UniProt Q13464); experiment: Inhibition of ROCK1 at 10 uM
[14] = target: Serine/threonine-protein kinase mTOR (Homo sapiens) (UniProt P42345); experiment: Inhibition of mTOR at 10 uM
[15] = target: RAF proto-oncogene serine/threonine-protein kinase (Homo sapiens) (UniProt P04049); experiment: Inhibition of c-RAF at 10 uM
[16] = Inhibition of PDGFR at 10 uM
[17] = target: Mitogen-activated protein kinase 3 (Homo sapiens) (UniProt P27361); experiment: Inhibition of ERK1 at 10 uM
[18] = target: Tyrosine-protein kinase JAK1 (Homo sapiens) (UniProt P23458); experiment: Inhibition of JAK1 at 10 uM
Rattus norvegicus [19] = experiment: Antiarthritic activity in Lewis rat assessed as inhibition of streptococal cell wall-induced increase of paw volume at 60 mg/kg, po qd for 10 days administered 10 days after streptococal cell wall challenge by displacement plethysmometer analysis; assay type: functional; details: 240 h
Procedure, shortened: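 Female Lewis rats given intraperitoneal group A streptococcal cell wall peptidoglycan-polysaccharide ([…] bodyweight). Only animals developing the acute phase were treated. Oral gavage (0.5 mL) daily from day 10 to day 21 post-SCW, with methylcellulose/Tween 20 vehicle as comparison. Four to eight animals per group, two paw volumes per animal. Paw volume measured on day 21 by water displacement plethysmometer.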

[20] = target: Rho-associated protein kinase 2 (Homo sapiens) (UniProt O75116); experiment: Inhibition of ROCK2 at 10 uM
[21] = target: Tyrosine-protein kinase ZAP-70 (Homo sapiens) (UniProt P43403); experiment: Inhibition of ZAP70 at 10 uM
[22] = Inhibition of JNK at 10 uM
[23] = target: Vascular endothelial growth factor receptor 1 (Homo sapiens) (UniProt P17948); experiment: Inhibition of FLT1 at 10 uM
[24] = target: Cyclin-dependent kinase 2 (Homo sapiens) (UniProt P24941); experiment: Inhibition of CDK2 at 10 uM
[25] = target: Vascular endothelial growth factor receptor 2 (Homo sapiens) (UniProt P35968); experiment: Inhibition of VEGFR2 at 10 uM
[26] = target: Tyrosine-protein kinase Lck (Homo sapiens) (UniProt P06239); experiment: Inhibition of LCK at 10 uM
[27] = target: T1, Mitogen-activated protein kinase 14; experiment: Inhibition of p38alpha at 10 uM
[28] = target: Mitogen-activated protein kinase 11 (Homo sapiens) (UniProt Q15759); experiment: Inhibition of p38beta at 10 uM
[29] = target: Mitogen-activated protein kinase 13 (Homo sapiens) (UniProt O15264); experiment: Inhibition of p38delta at 10 uM
[30] = target: Aurora kinase A (Homo sapiens) (UniProt O14965); experiment: Inhibition of AURKA at 10 uM
[31] = target: Non-receptor tyrosine-protein kinase TYK2 (Homo sapiens) (UniProt P29597); experiment: Inhibition of TYK2 at 10 uM
[32] = target: Interleukin-1 receptor-associated kinase 4 (Homo sapiens) (UniProt Q9NWZ3); experiment: Inhibition of IRAK4 at 10 uM
[33] = target: Epidermal growth factor receptor (Homo sapiens) (UniProt P00533); experiment: Inhibition of EGFR at 10 uM
[34] = target: Tyrosine-protein kinase JAK2 (Homo sapiens) (UniProt O60674); experiment: Inhibition of JAK2 at 10 uM
[35] = target: Tyrosine-protein kinase JAK3 (Homo sapiens) (UniProt P52333); experiment: Inhibition of JAK3 at 10 uM
[36] = target: Tyrosine-protein kinase BTK (Homo sapiens) (UniProt Q06187); experiment: Inhibition of BTK at 10 uM
[37] = target: High affinity nerve growth factor receptor (Homo sapiens) (UniProt P04629); experiment: Inhibition of TRKA at 10 uM

T1 sequence (Q16539 whole entry): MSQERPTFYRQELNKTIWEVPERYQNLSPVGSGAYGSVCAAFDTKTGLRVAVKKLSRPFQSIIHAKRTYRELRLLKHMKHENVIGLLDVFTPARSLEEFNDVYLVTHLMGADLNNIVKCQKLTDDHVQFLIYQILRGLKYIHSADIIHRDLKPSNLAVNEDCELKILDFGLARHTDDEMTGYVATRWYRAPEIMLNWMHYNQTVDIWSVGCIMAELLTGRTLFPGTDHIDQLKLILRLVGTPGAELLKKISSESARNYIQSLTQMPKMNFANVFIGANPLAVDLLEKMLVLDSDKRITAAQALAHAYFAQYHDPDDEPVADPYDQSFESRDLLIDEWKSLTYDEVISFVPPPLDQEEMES
Dual specificity mitogen-activated protein kinase kinase 1 (Homo sapiens), sequence (Q02750 whole entry): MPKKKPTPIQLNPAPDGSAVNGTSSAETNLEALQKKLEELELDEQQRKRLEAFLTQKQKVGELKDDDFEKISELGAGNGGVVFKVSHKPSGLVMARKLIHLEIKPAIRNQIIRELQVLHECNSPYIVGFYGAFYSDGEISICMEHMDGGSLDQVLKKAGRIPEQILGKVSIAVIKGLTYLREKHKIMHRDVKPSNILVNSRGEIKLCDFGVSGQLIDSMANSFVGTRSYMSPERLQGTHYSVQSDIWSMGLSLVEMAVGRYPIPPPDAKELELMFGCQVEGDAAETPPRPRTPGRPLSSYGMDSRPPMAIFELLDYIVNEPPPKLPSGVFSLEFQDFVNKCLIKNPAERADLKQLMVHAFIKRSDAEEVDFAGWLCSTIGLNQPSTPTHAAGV
Vascular endothelial growth factor receptor 2 (Homo sapiens), sequence (P35968 whole entry): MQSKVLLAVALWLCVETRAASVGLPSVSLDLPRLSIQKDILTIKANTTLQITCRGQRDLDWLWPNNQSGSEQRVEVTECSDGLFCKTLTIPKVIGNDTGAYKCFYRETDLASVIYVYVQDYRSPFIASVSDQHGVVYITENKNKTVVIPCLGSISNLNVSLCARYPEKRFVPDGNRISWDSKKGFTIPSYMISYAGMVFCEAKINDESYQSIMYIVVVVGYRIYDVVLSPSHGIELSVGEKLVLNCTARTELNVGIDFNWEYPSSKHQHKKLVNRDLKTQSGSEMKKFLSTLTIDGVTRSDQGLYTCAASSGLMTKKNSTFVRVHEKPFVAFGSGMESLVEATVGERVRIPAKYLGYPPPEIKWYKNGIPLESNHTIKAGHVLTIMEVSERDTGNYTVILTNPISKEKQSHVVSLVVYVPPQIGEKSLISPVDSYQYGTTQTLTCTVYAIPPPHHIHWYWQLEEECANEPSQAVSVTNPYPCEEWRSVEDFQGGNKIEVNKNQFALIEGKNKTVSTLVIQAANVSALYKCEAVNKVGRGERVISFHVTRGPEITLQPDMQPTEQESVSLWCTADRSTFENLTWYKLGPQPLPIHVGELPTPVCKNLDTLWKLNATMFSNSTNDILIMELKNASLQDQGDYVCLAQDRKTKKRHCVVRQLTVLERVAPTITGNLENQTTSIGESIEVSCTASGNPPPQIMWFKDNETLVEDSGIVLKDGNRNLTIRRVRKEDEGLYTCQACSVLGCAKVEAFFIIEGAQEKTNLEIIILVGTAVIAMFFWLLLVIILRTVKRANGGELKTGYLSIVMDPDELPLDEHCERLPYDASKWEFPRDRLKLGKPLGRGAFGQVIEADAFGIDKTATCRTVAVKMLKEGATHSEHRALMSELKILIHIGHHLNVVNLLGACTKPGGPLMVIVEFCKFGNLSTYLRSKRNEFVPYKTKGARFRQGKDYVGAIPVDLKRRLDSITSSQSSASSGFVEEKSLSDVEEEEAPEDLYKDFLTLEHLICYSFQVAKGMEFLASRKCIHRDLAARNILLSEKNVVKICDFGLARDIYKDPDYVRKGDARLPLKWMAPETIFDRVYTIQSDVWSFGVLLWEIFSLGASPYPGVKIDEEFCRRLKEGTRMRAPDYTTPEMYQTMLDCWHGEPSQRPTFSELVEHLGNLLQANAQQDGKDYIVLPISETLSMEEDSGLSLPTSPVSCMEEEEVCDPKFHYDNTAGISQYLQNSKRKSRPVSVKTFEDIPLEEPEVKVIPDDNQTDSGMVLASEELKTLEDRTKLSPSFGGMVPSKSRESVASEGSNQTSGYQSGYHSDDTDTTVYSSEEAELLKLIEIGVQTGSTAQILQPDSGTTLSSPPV
Tyrosine-protein kinase JAK3 (Homo sapiens), sequence (P52333 whole entry): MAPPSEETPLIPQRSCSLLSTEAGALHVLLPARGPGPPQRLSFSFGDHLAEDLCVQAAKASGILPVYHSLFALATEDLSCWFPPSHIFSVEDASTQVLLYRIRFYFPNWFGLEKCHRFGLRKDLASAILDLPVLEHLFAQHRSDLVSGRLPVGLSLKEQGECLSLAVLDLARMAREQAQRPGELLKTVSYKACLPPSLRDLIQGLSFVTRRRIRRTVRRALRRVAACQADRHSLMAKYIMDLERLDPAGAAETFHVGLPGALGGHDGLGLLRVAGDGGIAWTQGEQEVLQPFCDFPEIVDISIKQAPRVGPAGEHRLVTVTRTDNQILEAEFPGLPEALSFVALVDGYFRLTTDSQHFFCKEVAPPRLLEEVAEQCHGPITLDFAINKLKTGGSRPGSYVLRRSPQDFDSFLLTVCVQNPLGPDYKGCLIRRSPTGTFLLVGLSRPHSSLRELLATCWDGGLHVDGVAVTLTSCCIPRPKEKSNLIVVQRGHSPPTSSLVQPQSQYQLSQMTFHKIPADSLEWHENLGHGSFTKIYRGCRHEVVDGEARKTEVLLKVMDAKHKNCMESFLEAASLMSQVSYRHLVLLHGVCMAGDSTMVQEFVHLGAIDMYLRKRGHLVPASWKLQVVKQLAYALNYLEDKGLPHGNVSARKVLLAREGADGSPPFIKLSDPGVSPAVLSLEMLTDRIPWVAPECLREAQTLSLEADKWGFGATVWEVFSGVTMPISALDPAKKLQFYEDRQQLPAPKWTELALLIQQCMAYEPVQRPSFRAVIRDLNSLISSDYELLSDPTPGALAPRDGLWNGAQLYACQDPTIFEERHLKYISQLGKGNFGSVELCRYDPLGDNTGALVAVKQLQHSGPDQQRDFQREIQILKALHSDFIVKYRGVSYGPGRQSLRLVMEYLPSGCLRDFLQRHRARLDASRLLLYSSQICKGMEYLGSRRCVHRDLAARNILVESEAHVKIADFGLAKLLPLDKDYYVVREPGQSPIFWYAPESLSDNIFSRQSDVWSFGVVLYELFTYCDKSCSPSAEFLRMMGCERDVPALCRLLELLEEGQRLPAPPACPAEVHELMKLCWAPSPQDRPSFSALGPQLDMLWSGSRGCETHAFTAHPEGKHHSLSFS
Mitogen-activated protein kinase 11 (Homo sapiens), sequence (Q15759 whole entry): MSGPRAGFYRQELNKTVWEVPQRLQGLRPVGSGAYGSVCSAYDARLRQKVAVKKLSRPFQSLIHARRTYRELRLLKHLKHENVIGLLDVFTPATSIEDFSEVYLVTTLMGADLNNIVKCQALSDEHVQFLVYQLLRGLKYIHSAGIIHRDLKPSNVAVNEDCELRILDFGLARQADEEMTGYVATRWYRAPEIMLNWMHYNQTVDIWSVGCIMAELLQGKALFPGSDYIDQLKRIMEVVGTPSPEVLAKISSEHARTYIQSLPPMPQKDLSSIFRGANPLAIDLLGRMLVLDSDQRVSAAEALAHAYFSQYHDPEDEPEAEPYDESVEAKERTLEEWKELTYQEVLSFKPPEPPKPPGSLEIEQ
Tyrosine-protein kinase Lck (Homo sapiens), sequence (P06239 2-509 limits assumed): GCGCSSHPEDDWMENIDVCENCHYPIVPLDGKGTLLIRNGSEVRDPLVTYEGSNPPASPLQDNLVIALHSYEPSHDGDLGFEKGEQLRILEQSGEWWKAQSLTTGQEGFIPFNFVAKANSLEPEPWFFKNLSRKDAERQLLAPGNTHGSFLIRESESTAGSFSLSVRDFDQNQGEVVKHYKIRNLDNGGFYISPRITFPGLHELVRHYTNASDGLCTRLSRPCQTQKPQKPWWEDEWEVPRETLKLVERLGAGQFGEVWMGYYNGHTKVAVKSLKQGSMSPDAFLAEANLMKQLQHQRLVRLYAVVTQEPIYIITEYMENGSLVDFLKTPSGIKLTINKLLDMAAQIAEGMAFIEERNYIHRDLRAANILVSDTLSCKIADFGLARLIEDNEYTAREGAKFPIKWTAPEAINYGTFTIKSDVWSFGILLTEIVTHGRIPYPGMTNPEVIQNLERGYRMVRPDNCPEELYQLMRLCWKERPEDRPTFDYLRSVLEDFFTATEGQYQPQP
Tyrosine-protein kinase BTK (Homo sapiens), sequence (Q06187 whole entry): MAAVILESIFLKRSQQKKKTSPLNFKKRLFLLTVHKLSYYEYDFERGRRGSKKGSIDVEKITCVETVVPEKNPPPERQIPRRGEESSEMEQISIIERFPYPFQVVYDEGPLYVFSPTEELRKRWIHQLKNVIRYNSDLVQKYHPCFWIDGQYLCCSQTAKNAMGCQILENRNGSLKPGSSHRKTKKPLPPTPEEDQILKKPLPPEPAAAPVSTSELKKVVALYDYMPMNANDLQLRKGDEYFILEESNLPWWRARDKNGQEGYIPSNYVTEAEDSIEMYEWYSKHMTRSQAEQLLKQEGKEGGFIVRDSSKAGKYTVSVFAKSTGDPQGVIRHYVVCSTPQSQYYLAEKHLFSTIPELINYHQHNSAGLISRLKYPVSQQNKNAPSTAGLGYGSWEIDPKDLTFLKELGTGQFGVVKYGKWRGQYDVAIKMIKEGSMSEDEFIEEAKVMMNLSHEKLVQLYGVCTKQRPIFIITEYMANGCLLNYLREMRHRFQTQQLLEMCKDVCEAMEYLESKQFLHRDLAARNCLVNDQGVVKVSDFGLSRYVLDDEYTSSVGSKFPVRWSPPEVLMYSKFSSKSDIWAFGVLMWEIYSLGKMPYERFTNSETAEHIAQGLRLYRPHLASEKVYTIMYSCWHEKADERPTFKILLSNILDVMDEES

## Cc1cc(OCc2ccc(F)cc2F)c(Br)c(=O)n1-c1c(F)cc(N2CCN(C)CC2)cc1F
[1]
  pIC50: 7.85

## Cc1cc(OCc2ccc(F)cc2F)c(Br)c(=O)n1-c1ccc(C(=O)N(C)C)cc1
[1]
  pIC50: 6.13

## Cc1cc(OCc2ccc(F)cc2F)c(Br)c(=O)n1-c1ccc(CN)cc1
[1]
  pIC50: 7.29

## Cc1cc(OCc2ccc(F)cc2)c(Br)c(=O)n1-c1c(Cl)cccc1Cl
[1]
  pIC50: 8.22

## Cc1cc(OCc2ccccc2)c(Br)c(=O)n1-c1c(Cl)cccc1Cl
[1]
  pIC50: 7.52

## O=c1c(Br)c(OCc2ccc(F)cc2F)cc(CO)n1-c1c(F)cccc1F
[2]
  remaining at 0.75 h, 2 µM: 39%
[3]
  solubility: < 10 µg/mL
[4]
  remaining at 0.75 h, 2 µM: 65%
[5]
  bioavailability: 19%
[1]
  pIC50: 8.30
Rattus norvegicus [6]
  inhibition in vivo at 5 mg/kg: 93%
PBMC
  pIC50: 7.60
[7]
  half-life: 8.9 h
[8]
  clearance: 4 mL/min/kg

## CNC(=O)c1ccc(-n2c(C)cc(OCc3ccc(F)cc3F)c(Br)c2=O)cc1
[1]
  pIC50: 6.90

## O=c1c(Cl)c(OCc2ccc(F)cc2F)cc(CO)n1-c1c(F)cccc1F
[9]
  inhibition: < 50%
[10]
  inhibition: < 50%
[2]
  remaining at 0.75 h, 2 µM: 70%
[11]
  inhibition: < 50%
[12]
  inhibition: < 50%
[13]
  inhibition: < 50%
[3]
  solubility: < 10 µg/mL
[4]
  remaining at 0.75 h, 2 µM: 69%
[14]
  inhibition: < 50%
[15]
  inhibition: < 50%
[16]
  inhibition: < 50%
[5]
  bioavailability: 32%
[17]
  inhibition: < 50%
[1]
  pIC50: 8.10
[18]
  inhibition: < 50%
Rattus norvegicus [19]
  inhibition in vivo at 60 mg/kg: 33%
Rattus norvegicus [6]
  inhibition in vivo at 5 mg/kg: 81%
PBMC
  pIC50: 7.35
[20]
  inhibition: < 50%
[21]
  inhibition: < 50%
[22]
  inhibition: < 50%
[23]
  inhibition: < 50%
[24]
  inhibition: < 50%
[25]
  inhibition: < 50%
[26]
  inhibition: < 50%
[27]
  inhibition: Active
[7]
  half-life: 1.5 h
[28]
  inhibition: Active
[29]
  inhibition: < 50%
[30]
  inhibition: < 50%
[31]
  inhibition: < 50%
[32]
  inhibition: < 50%
[33]
  inhibition: < 50%
[34]
  inhibition: < 50%
[35]
  inhibition: < 50%
[36]
  inhibition: < 50%
[8]
  clearance: 5.9 mL/min/kg
[37]
  inhibition: < 50%

## Cc1cc(OCc2ccc(F)cc2F)c(Br)c(=O)n1-c1ccc(CNC(N)=O)cc1
[1]
  pIC50: 6.85

## Cc1cc(OCc2ccc(F)cc2F)c(Br)c(=O)n1-c1c(Cl)cccc1Cl
[1]
  pIC50: 9.00

## Cc1cc(OCc2ccc(F)cc2F)c(Br)c(=O)n1-c1cccc(CNC(N)=O)c1
[1]
  pIC50: 6.60

## Cc1cc(OCc2ccc(F)cc2F)c(Cl)c(=O)n1-c1c(F)cc(N2CCN(C)CC2)cc1F
[1]
  pIC50: 7.64

## Cc1cc(OCc2ccc(F)cc2F)c(Br)c(=O)n1-c1cccc(CN)c1
[1]
  pIC50: 6.17

## Cc1cc(OCc2ccc(F)cc2F)c(Br)c(=O)n1-c1ccc(C(N)=O)cc1
[1]
  pIC50: 6.91

## Cc1cc(OCc2ccc(F)cc2F)c(Br)c(=O)n1-c1cccc(C(=O)N(C)C)c1
[1]
  pIC50: 6.99

## CNC(=O)c1cccc(-n2c(C)cc(OCc3ccc(F)cc3F)c(Br)c2=O)c1
[2]
  remaining at 0.75 h, 2 µM: 95%
[3]
  solubility: < 10 µg/mL
[4]
  remaining at 0.75 h, 2 µM: 92%
[5]
  bioavailability: 3%
[1]
  pIC50: 7.77
Rattus norvegicus [6]
  inhibition in vivo at 5 mg/kg: 70%
PBMC
  pIC50: 7.35
[7]
  half-life: 3.1 h
[8]
  clearance: 8.1 mL/min/kg

## Cc1cc(OCc2ccc(F)cc2F)c(Br)c(=O)n1-c1c(F)cc(O)cc1F
[1]
  pIC50: 7.82

## Cc1cc(OCc2ccc(F)cc2F)c(Br)c(=O)n1-c1c(F)cc(OCC(N)=O)cc1F
[1]
  pIC50: 8.52

## O=c1c(Br)c(OCc2ccc(F)cc2F)cc(CN2CCOCC2)n1-c1c(F)cccc1F
[1]
  pIC50: 8.05

## Cc1cc(OCc2ccc(F)cc2F)c(Br)c(=O)n1-c1cccc(CNC(=O)CO)c1
[1]
  pIC50: 6.76

## Cc1cc(OCc2ccc(F)cc2F)c(Br)c(=O)n1-c1ccc(CNC(=O)CO)cc1
[2]
  remaining at 0.75 h, 2 µM: 88%
[4]
  remaining at 0.75 h, 2 µM: 83%
[1]
  pIC50: 7.70
Rattus norvegicus [6]
  inhibition in vivo at 5 mg/kg: 43%
PBMC
  pIC50: 7.04

## CN(C)Cc1cc(OCc2ccc(F)cc2F)c(Cl)c(=O)n1-c1c(F)cccc1F
[1]
  pIC50: 8.10

## Cc1cc(OCc2ccc(F)cc2F)c(Br)c(=O)n1-c1cccc(CNC(=O)CN)c1
[1]
  pIC50: 6.58

## Cc1cc(OCc2ccc(F)cc2F)c(Br)c(=O)n1-c1c(F)cc(N(C)C)cc1F
[1]
  pIC50: 8.10

## Cc1cc(OCc2ccc(F)cc2F)c(Br)c(=O)n1-c1ccc(CNC(=O)CN)cc1
[2]
  remaining at 0.75 h, 2 µM: 97%
[4]
  remaining at 0.75 h, 2 µM: 91%
[1]
  pIC50: 7.82
Rattus norvegicus [6]
  inhibition in vivo at 5 mg/kg: 64%
PBMC
  pIC50: 6.93

## Cc1cc(OCc2ccc(F)cc2F)c(Br)c(=O)n1-c1c(F)cc(OCCO)cc1F
[2]
  remaining at 0.75 h, 2 µM: 87%
[4]
  remaining at 0.75 h, 2 µM: 96%
[1]
  pIC50: 8.15
Rattus norvegicus [6]
  inhibition in vivo at 5 mg/kg: 44%
PBMC
  pIC50: 7.21

## Cc1cc(OCc2ccc(F)cc2F)c(Br)c(=O)n1-c1c(F)cccc1F
[2]
  remaining at 0.75 h, 2 µM: 60%
[3]
  solubility: < 10 µg/mL
[4]
  remaining at 0.75 h, 2 µM: 80%
[5]
  bioavailability: 19%
[1]
  pIC50: 8.52
Rattus norvegicus [6]
  inhibition in vivo at 5 mg/kg: 38%
PBMC
  pIC50: 7.66
[7]
  half-life: 1.9 h
[8]
  clearance: 28.7 mL/min/kg
